Results on 14 compounds are retold here after ChEMBL document CHEMBL1127454, “Differential inhibition of aminopeptidase A and aminopeptidase N by new beta-amino thiols” (J Med Chem, 1994).

The target of one assay is T1, Aminopeptidase N (Sus scrofa, UniProt P15145).
T1 sequence (P15145 whole entry): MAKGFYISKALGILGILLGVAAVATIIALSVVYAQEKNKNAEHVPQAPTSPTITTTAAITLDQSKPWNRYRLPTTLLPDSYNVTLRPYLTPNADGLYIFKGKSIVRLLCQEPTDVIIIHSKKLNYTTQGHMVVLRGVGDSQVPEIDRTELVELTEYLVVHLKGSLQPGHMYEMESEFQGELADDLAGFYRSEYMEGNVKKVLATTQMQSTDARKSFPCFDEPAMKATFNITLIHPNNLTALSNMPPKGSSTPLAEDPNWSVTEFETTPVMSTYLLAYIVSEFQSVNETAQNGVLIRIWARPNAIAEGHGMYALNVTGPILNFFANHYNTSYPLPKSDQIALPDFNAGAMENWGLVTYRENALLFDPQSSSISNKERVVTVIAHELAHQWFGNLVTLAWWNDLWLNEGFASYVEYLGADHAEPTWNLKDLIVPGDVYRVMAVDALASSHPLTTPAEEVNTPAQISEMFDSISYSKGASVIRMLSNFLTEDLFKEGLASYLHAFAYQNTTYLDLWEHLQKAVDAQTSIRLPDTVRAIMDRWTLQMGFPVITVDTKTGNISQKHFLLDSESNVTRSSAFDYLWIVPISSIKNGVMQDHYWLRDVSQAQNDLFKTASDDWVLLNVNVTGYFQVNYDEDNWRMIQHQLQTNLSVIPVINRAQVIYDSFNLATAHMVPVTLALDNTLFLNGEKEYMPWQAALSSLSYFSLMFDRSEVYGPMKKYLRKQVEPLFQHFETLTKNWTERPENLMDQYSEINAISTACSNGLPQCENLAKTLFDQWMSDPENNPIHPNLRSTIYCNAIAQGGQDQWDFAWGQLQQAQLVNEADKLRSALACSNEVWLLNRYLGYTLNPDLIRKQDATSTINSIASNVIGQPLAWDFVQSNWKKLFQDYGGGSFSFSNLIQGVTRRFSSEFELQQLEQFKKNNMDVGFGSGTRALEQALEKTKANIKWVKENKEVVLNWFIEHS
In words: Inhibitory potency was measured on aminopeptidase N (APN). The method in brief:
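APN preincubated 15 min at 25 °C with varied inhibitor levels in 50 mM Tris-HCl pH 7.4. […] Reaction run 15 min, stopped with HCl. Released [3H]Tyr separated on polystyrene beads and counted by liquid scintillation. Thiols dissolved with DTT (100 equiv). Ki derived from IC50 via Cheng-Prusoff, competitive inhibition assumed. Three experiments, triplicate.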

Assay [1] deals with Glutamyl aminopeptidase (Oryctolagus cuniculus). Description: Inhibition of aminopeptidase A (APA).

What is called Ki is the dissociation constant of the complex between target and ligand, obtained from inhibition or displacement.

SMILES strings stand for the structures.

Regarding `NC(CS)CCCCC(=O)O` (centres undefined), the affinity at Aminopeptidase N corresponds to a Ki of 0.28 µM.

As to `N[C@H](CS)CCS(=O)(=O)O`, the inhibition constant Ki at Aminopeptidase N came out at 25 µM.

Take `N[C@H](CS)CCCC(=O)O`: affinity at Aminopeptidase N was put at a Ki of 0.33 µM.

Compound `N[C@H](CS)CCCS` yielded a Ki at Aminopeptidase N of 0.032 µM.

Compound `N[C@@H](CS)CCCC(=O)O` had a Ki at Aminopeptidase N of 15.5 µM.

Consider `NC(CS)CCC(C(=O)O)C(=O)O` (centres undefined), for which, on Aminopeptidase N, the Ki was 0.6 µM.

In turn, `NC(CS)CCCP(=O)(O)O` (centres undefined) registered a Ki at Aminopeptidase N of 3.7 µM.

For the compound `NC(CS)CC(C(=O)O)C(=O)O` (centres undefined), the Ki at Aminopeptidase N is 4.5 µM. This Ki and that of the compound before are within 1.5-fold of each other.

Turning to `CC(C[C@H](N)CS)C(=O)O` (some centres undefined), on Aminopeptidase N, the Ki amounted to 4 µM.

`N[C@H](CS)CCC(=O)O` registered a Ki in assay [1] of 0.14 µM.

With `CC(CC(N)CS)C(=O)O` (centres undefined), the affinity at Aminopeptidase N corresponds to a Ki of 2.8 µM.

In turn, `N[C@H](CS)CCCC(=O)NO` had a Ki at Aminopeptidase N of 0.037 µM.

In the case of `N[C@H](CS)CCCS(=O)(=O)O`, on Aminopeptidase N, the affinity, expressed as Ki, was 1.9 µM.

Consider `NC(CS)CCP(=O)(O)O` (centres undefined), for which the affinity on Aminopeptidase N, expressed as Ki, was 12 µM.
